Compound activity (PubChem)
CHRM1 PAM: human M1 muscarinic receptor positive allosteric modulators, primary screen, CHO-K1 cells, Fluo-8 calcium fluorescence, 1536-well; Muscarinic acetylcholine receptor M1 (Homo sapiens), P11229; CHO-K1 hM1, ACh EC20; 0% = ACh EC20, 100% = maximal ACh; activation, % at 3 µM; 0.088% of 360,000 active; AID 588819, 2011; in the data active = activation above about 19%, passing the limit was not always enough
CHRM1 agonist: human M1 muscarinic receptor agonists, primary screen, Fluo-8 calcium fluorescence, CHO-K1 cells, HTS; AID 588814, 2011; CHO-K1 hM1, agonist mode; 0% DMSO, 100% acetylcholine EC100; 0.33% of 360,000 active; activation, % at 3 µM;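 active = activation above the run's mean compound activation plus 3 SD, cut at about 16% in these data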;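 also: peak over basal fluorescence ratio within a 140 s kinetic read after compound addition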
CHRM1 antagonist: human M1 muscarinic receptor antagonists, primary screen, CHO-K1 cells, Fluo-8 calcium fluorescence, 1536-well. Muscarinic acetylcholine receptor M1 (Homo sapiens), P11229. CHO-K1 hM1, ACh EC80 antagonist. inhibition, % at 3 µM. 1.3% of 360,000 active;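 active = percent inhibition above its own plate's cutoff, namely the mean of that plate's compound wells plus 3 SD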;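 also: peak over basal fluorescence ratio during 140 s after agonist addition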
M5 ag: human M5 muscarinic receptor agonists, primary screen, CHO-K1 cells, Fluo-8 calcium fluorescence; CHO-K1 hM5 cells; 0% DMSO wells, 100% maximal acetylcholine response; AID 624037, 2012; activation, % at 3 µM; 0.19% of 360,000 active;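 active = activation above the run's mean over test compounds plus 3 SD, cut at about 23% in these data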;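 also: signal is peak over basal fluorescence ratio across the kinetic read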
Target sequence (P08912 whole entry, looked up): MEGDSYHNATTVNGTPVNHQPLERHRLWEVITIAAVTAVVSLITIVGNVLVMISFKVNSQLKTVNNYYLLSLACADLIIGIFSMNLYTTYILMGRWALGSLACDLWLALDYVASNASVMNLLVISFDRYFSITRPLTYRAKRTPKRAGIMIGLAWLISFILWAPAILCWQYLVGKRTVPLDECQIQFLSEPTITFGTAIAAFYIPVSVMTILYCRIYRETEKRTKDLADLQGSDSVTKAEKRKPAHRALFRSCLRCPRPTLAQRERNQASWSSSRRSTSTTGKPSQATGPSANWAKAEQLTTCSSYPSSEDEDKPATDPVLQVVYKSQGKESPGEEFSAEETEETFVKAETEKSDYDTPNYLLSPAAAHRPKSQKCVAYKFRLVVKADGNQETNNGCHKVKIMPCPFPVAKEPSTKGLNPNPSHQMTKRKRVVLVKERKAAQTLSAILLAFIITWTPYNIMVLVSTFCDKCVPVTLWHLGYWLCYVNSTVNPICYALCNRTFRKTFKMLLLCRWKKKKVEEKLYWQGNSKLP
CHRM5 antagonist: human M5 muscarinic receptor antagonists, primary screen, CHO cells, Fluo-8 calcium fluorescence. Muscarinic acetylcholine receptor M5 (Homo sapiens), P08912. CHO-hM5 cells, ACh EC80. inhibition, % at 3 µM. 0.59% of 360,000 active. AID 624040, 2012;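 active = inhibition above a per-plate cutoff, the mean of that plate's test compounds plus 3 SD, cut at about 27% in these data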
CHRM5 PAM: human M5 muscarinic receptor positive allosteric modulators, primary screen, CHO-K1 cells, Fluo-8 calcium fluorescence. 0.3% of 360,000 active. Muscarinic acetylcholine receptor M5 (Homo sapiens), P08912. activation, % at 3 µM. CHO-K1 hM5, ACh EC20 PAM; 0% = ACh EC20, 100% = ACh EC100. AID 624038, 2012;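 active = activation above the run cutoff, the mean activation of all test compounds plus 3 SD, cut at about 18% in these data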
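Assay system: CHO-K1 hM5 cells. Also added: acetylcholine at EC20 concentration, added after compound. Dosing: 3 µM, single dose. Times: compound preincubation 140 s before EC20 acetylcholine addition. Signal: Fluo-8 calcium fluorescence. Measure: % activation relative to EC20 and EC100 ACh responses. Repeats: singlicate, one well per test compound.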
Each line names hits and unclear results; the compound was inactive in the other large screens. Shown are actives, neighbours in structure and some others; about 2.2% of the full set was active somewhere.

Cc1cccc(-c2noc(CCCC(=O)NC3CCCC3)n2)c1	none
CSc1ncnc2c1ncn2CCCN1CCN(c2ncccn2)CC1	CHRM1 antagonist 31.2
CC(C)c1ccc2[nH]c3c(c2c1)CCC/C3=N\NC(=O)c1ccncc1	none
CC(C)(C)OC(=O)C[C@H]1C/C=C\C[C@H](CC(=O)N[C@H](CO)Cc2ccccc2)C(=O)N2CCC[C@H]2COC1=O	none
COCCNC(=O)C(C)OC(=O)c1cc2occc2n1C (stereo unspecified)	none
COC(=O)c1cnc(Oc2c(Cl)cc(N)cc2Cl)cc1C(F)(F)F	CHRM5 PAM 19
O=C(C1CC1)N1CCN(c2ccc(O)cc2)CC1	none
CCc1ccc(NC(=O)C2CCCN2c2nn3c(=O)cc(C)nc3s2)cc1 (stereo unspecified)	none
COc1ccc2c(c1)C=C(CN1CCC(CO)(CCc3ccccc3)CC1)CO2	none
CC(C)Oc1cccc(C(=O)C2CCCN(Cc3cccn3-c3ccccn3)C2)c1 (stereo unspecified)	CHRM1 antagonist 40.7
Cc1cccc2c1N(CCOc1ccc(C(C)(C)C)cc1)C(=O)C2=O	CHRM1 agonist 21, M5 ag 27
O=S(=O)(c1ccc(F)c(Cl)c1)N1CCN(C/C=C/c2ccccc2)CC1	none
Cc1cc(C(C)(C)C)ccc1OCCCCN1CCCC1	none
NC(=O)c1c(-c2ccc(Cl)cc2Cl)csc1NC(=O)Cc1ccccc1	CHRM1 antagonist 44, CHRM5 antagonist 38
Cc1c(/C=N/NC(=O)c2cccs2)c2ccccc2n1Cc1ccccc1Cl	none
CC(=O)N1c2ccc(S(=O)(=O)N(C)CC(=O)NC3CCCC3)cc2CC1C (stereo unspecified)	none
CCOC(=O)C1CCCN(C(=O)c2cccc(S(=O)(=O)N(C)c3ccc(C)cc3)c2)C1 (stereo unspecified)	CHRM1 antagonist 37
Cc1cc(C)n2nc(C(F)(F)F)c(-c3ccccc3)c2n1	none
Cc1cccc(C)c1NC(=O)C(=O)NCCc1c[nH]c2ccccc12	CHRM1 agonist 17
CC[C@H](C)[C@H]1CNC(=S)N1CC1CCN(CCCCc2ccccc2)CC1	CHRM1 antagonist 71
O=C(CN1CCN(C(c2ccccc2)c2ccccc2)CC1)N1CCOCC1	CHRM1 antagonist 63
NCC1CC2c3ccccc3C1c1ccccc12 (stereo unspecified)	CHRM1 antagonist 28
CC(C)c1ccc(CC(=O)N2CCC2(C)C(=O)Nc2ccc3c(c2)OCO3)cc1 (stereo unspecified)	none
C=CCN(c1ccccc1OC)S(=O)(=O)c1cccc(C(=O)OCC(=O)c2c(N)n(C)c(=O)n(C)c2=O)c1	CHRM1 antagonist 31, CHRM5 antagonist 27
COC(C[C@@H]1O[C@H]1C(=O)COCc1ccccc1)OC	CHRM1 PAM 29.9
COCCN(C(=O)CCl)C(C(=O)NC1CCCCC1)c1ccccc1C (stereo unspecified)	none
Cc1cc(/C=C2\NC(=S)N(C)C2=O)ccc1N1CCCC1	CHRM1 agonist 55, CHRM1 antagonist 59, M5 ag 138, CHRM5 antagonist 59
O=C(O)CCCC(=O)N1CCCC1	CHRM5 PAM 20.6
COc1ccc(N(CC(=O)Nc2c(C)n(C)n(-c3ccccc3)c2=O)S(=O)(=O)c2ccc(F)cc2)cc1	CHRM5 PAM 21
CC(Oc1ccccc1)C(=O)Nc1ccc(C(N)=O)cc1 (stereo unspecified)	none
CCOC(=O)c1c(NC(=O)CSc2nnc(-c3cccnc3)n2Cc2ccco2)sc(C)c1C	CHRM5 PAM 19
Cc1cc(-c2nnc(SCC(=O)Nc3ccc(C)c(C)c3)n2N)n[nH]1	CHRM5 PAM 21
C[C@H](CO)N1C[C@H](C)[C@H](CN(C)Cc2cncnc2)Oc2ncc(C#CC3(O)CCCC3)cc2C1=O	none
Cc1ccc(C(=O)OCC(=O)Nc2ccc3c(c2)OCO3)o1	CHRM5 PAM 20.1
CCC(C)NC(=O)CSc1nnc(-c2c[nH]c3ccccc23)o1 (stereo unspecified)	none
COc1ccc(NC2=Nc3cccc4cccc2c34)cc1	CHRM1 agonist 19
CCOc1ccc2[nH]c(=O)c(C(c3nnnn3C3CCCCC3)N3CCN(CC)CC3)cc2c1 (stereo unspecified)	CHRM1 antagonist 22.1
COc1cc(F)ccc1-c1csc(C(C)(NC(C)=O)c2ccccc2)n1 (stereo unspecified)	none
COC(=O)CNC(=O)CNC(=O)Nc1ccccc1	none
O=S(=O)(O)c1cc(O)ccc1O	CHRM1 agonist 35, M5 ag 36
CCOC(=O)C1=C(C)NC2=C(C(=O)CCC2)C1c1ccc(N(C)C)cc1 (stereo unspecified)	CHRM1 antagonist 45
O=C(Cc1ccc(-n2c(=O)c3sccc3n(CC(=O)Nc3ccccc3F)c2=O)cc1)NCc1ccco1	none
COc1ccc(CN2CCCC(C(=O)c3ccc4c(c3)OCO4)C2)c(F)c1 (stereo unspecified)	CHRM1 antagonist 93
O=C(O)COCC(=O)N1CCN(C(c2ccccc2)c2ccccc2)CC1	CHRM1 antagonist 58, CHRM5 antagonist 40
O=C(CN1CCOCC1)Nc1ccccc1F	CHRM1 PAM 30
Cc1cc2cc(CNC(=O)c3ccc(S(=O)(=O)N4CCCC4)cc3)ccc2n1C	CHRM1 antagonist 73
Cc1onc(-c2c(F)cccc2Cl)c1C(=O)NC1CC1	none
CCOC(=O)c1[nH]c2ccc(Br)cc2c1NC(=O)CCN1CCCC(C)(C)C1	CHRM1 antagonist 90, CHRM5 antagonist 46
Cc1ccc(NC(=O)C2CCN(S(=O)(=O)c3ccc4c(c3)NC(=O)C(C)S4)CC2)cc1C (stereo unspecified)	CHRM5 antagonist 36
Cc1ccc(OCCCN2C(=O)C(=O)c3cccc(C)c32)cc1	none
O=C(c1cccc(Cl)c1)N1CCCc2ccccc21	none
COc1cccc(CNC(=O)CN(C)S(=O)(=O)c2cnc[nH]2)c1	CHRM5 PAM 20
Fc1ccc(OCCOCCN2CCCC2)cc1	none
CC(=O)Nc1ccc(NC(=O)COC(=O)c2cc(S(=O)(=O)N3CCCC3)ccc2O)cc1	CHRM1 antagonist 30
COc1ccc(C(=O)N(C)CCCC2CCCC2)cc1OC1CCN(C(C)=O)CC1	none
CCOC(=O)C1CCCN(C(=O)c2cccc(S(=O)(=O)N3CCCC3)c2)C1 (stereo unspecified)	none
COC(=O)c1ccn(CSc2c(F)c(F)cc(F)c2F)n1	none
COc1ccc(C)cc1NC(=O)c1ccccc1NS(=O)(=O)c1cccc2cccnc12	none
